Measurements from different studies.
Protocols differ between the studies behind these lines.
Target: Prostaglandin G/H synthase 2 (PTGS2, Homo sapiens, UniProt P35354)
Effect on: enzyme activity
Mode: inhibitor
Sequence (P35354 18-604, as in one of the studies): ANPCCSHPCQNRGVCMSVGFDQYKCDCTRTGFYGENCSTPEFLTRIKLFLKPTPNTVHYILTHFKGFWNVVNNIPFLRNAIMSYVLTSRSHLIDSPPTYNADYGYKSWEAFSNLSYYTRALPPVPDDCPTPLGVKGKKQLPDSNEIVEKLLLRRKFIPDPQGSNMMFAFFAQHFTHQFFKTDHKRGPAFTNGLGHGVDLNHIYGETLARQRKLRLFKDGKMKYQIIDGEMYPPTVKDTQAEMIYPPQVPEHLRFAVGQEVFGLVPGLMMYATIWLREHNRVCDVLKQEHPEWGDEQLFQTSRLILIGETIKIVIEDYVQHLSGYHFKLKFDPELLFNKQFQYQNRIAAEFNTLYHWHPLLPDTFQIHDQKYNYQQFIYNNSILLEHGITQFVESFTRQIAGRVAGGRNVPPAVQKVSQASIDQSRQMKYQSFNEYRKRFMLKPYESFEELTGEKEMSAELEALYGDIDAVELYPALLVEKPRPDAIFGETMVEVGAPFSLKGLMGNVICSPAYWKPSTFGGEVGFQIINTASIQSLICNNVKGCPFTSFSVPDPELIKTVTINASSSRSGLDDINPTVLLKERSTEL

Compound	test	IC50 [nM]
NS(=O)(=O)c1ccc(-c2ncc(Cl)cc2-c2nc3ccccc3s2)cc1	absorbance	210
O=Cc1cn(-c2nc(Cl)nc(N3CCOCC3)n2)c2ccccc12		10000
C=C[C@@]1(C)C=C2CC[C@@H]3[C@](C)(CCC[C@@]3(C)C(=O)O)[C@H]2CC1	absorbance	18500
CC(C)Cc1ccc(-c2nn(-c3ccc(S(C)(=O)=O)cc3)cc2/C=N/N=c2\[nH]c(-c3ccc([N+](=O)[O-])cc3)cs2)cc1		817
O=Cc1cn(-c2nc(N3CCCCC3)nc(N3CCOCC3)n2)c2ccccc12		700
Cc1ccc(-c2nn(-c3ccc(S(C)(=O)=O)cc3)cc2/C=N\N=c2/[nH]c(-c3ccc([N+](=O)[O-])cc3)cs2)cc1		11300
Cc1cccc2nc(-c3ccc(S(C)(=O)=O)cc3)c(Nc3ccc(Cl)cc3)n12		80
CC1=NN(c2cccc(Cl)c2)C(=O)/C1=C\c1cn(-c2nc(Cl)nc(N3CCOCC3)n2)c2ccccc12		100
COC(=O)c1ccc(O)cc1	absorbance	97900
COc1ccc(-c2nn(-c3ccc(S(C)(=O)=O)cc3)cc2/C=N/N=c2\[nH]c(-c3ccc(Br)cc3)cs2)cc1		18600
CS(=O)(=O)c1ccc(-c2nc3ccccn3c2Nc2ccc(F)cc2)cc1		100
O=C1Nc2ccccc2/C1=C/c1cn(-c2nc(N3CCCC3)nc(N3CCOCC3)n2)c2ccccc12		8000
Cc1ccn2c(Nc3ccc(F)cc3)c(-c3ccc(S(C)(=O)=O)cc3)nc2c1		80
CS(=O)(=O)c1ccc(-n2cc(/C=N/N=c3\[nH]c(-c4ccc(Br)cc4)cs3)c(-c3ccc(Br)cc3)n2)cc1		5820
COc1ccc(Nc2c(-c3ccc(S(C)(=O)=O)cc3)nc3cccc(C)n23)cc1		90
O=C1Nc2ccccc2/C1=C/c1cn(-c2nc(N3CCOCC3)nc(N3CCOCC3)n2)c2ccccc12		1000
CC(=O)c1cccc(/N=N/c2cc(/C=C/C(=O)O)ccc2O)c1		> 100000

Compound	test	IC50 [nM]
COC(=O)c1cc(O)c(O)c(O)c1		17900
O=c1cc(-c2ccc(O)c(O)c2)oc2cc(O)cc(O)c12		2270
O=C1Nc2ccccc2/C1=C/c1cn(-c2nc(N3CCCCC3)nc(N3CCOCC3)n2)c2ccccc12		80
COc1ccc(-c2nn(-c3ccc(S(C)(=O)=O)cc3)cc2C=N/N=c2\[nH]c(-c3ccc([N+](=O)[O-])cc3)cs2)cc1		8830
CS(=O)(=O)c1ccc(-c2nc3ccccn3c2Nc2ccc(Cl)cc2)cc1		70
O=C(O)/C=C/c1ccc(O)cc1		> 100000
CCn1c(-c2nc3cc(C(=O)N4CCC[C@@H](N)C4)cc(OC)c3n2C)cc2cccnc21		> 100000
COc1ccc(Nc2c(-c3ccc(S(C)(=O)=O)cc3)nc3c(C)cccn23)cc1		80
CC(=O)c1cccc(N=Nc2c(C(=O)O)cc(O)c(O)c2O)c1		5510
Cc1ccc(-c2nc3ccccc3s2)c(-c2ccc(S(N)(=O)=O)cc2)c1	absorbance	250
COc1ccc(Nc2c(-c3ccc(S(C)(=O)=O)cc3)nc3cc(C)ccn23)cc1		100
O=C1/C(=C\c2cn(-c3nc(N4CCOCC4)nc(N4CCOCC4)n3)c3ccccc23)c2ccccc2N1c1c(Cl)cccc1Cl		400
Cc1cccn2c(Nc3ccc(F)cc3)c(-c3ccc(S(C)(=O)=O)cc3)nc12		70
O=C1/C(=C\c2cn(-c3nc(N4CCCC4)nc(N4CCOCC4)n3)c3ccccc23)c2ccccc2N1c1c(Cl)cccc1Cl		4000
CCOC(=O)c1cc(O)c(O)c(O)c1		13400
Cc1ccc(-c2nc3ccccc3s2)c(-c2ccc(S(C)(=O)=O)cc2)c1	absorbance	230
